Laboratory results as given in ChEMBL document CHEMBL1821637, “Selective cytotoxicity of oxysterols through structural modulation on rings A and B. Synthesis, in vitro evaluation, and SAR” (J Med Chem, 2011).

Experiments:
HT-29 [1] = assay: Cytotoxicity against human HT-29 cells assessed as cell viability after 48 hrs by alamar blue assay; assay type: functional, cell-based; details: for IC50: HT-29, 48 h
Outline: (§1)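 Alamar Blue viability assay on the human cell line named (origins given: HT-29 colorectal adenocarcinoma, HepG2 hepatocellular carcinoma, LAMA-84 myeloid leukemia, A549 lung adenocarcinoma, PC3 prostate metastasis, MCF-7 breast adenocarcinoma, ARPE-19 retinal pigment epithelium, BJ skin fibroblast). Exposure was 48 h. Sterol stocks were made in DMSO. IC50 is the concentration inhibiting 50% of cellular growth, given as the mean of at least three separate experiments.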

HT-29 [2] = assay: Cytotoxicity against human HT-29 cells assessed as inhibition of cell growth after 96 hrs by alamar blue assay; assay type: functional, cell-based; details: HT-29, 96 h
Outline: (§2)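 HT-29 and ARPE-19 cells exposed for 96 h. ARPE-19 seeded at 5 10^3 cells/well for this period. Sterol stocks in DMSO. Viability by Alamar Blue. IC50 is the concentration inhibiting 50% of cellular growth, mean of at least three separate experiments.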

HT-29 [3] = assay: Selectivity index, ratio of IC50 for human ARPE19 cells to IC50 for human HT-29 cells; assay type: functional
[4] = Cytotoxicity against human ARPE19 cells assessed as cell viability after 48 hrs by alamar blue assay; assay type: cell-based, ARPE-19; details: for IC50: Homo sapiens, ARPE-19, 48 h; for Activity: human, arpe-19, 48 h; outline: as §1
LAMA-84 = assay: Cytotoxicity against human LAMA-84 cells assessed as cell viability after 48 hrs by alamar blue assay; assay type: functional, cell-based; details: for IC50: LAMA-84, 48 h; outline: as §1
HepG2 = assay: Cytotoxicity against human HepG2 cells assessed as cell viability after 48 hrs by alamar blue assay; assay type: functional, cell-based; details: for IC50: HepG2, 48 h; outline: as §1
BJ = assay: Cytotoxicity against human BJ cells assessed as cell viability after 48 hrs by alamar blue assay; assay type: cell-based; details: for IC50: Homo sapiens, BJ; for Activity: human, bj; outline: as §1
PC-3 = assay: Cytotoxicity against human PC3 cells assessed as cell viability after 48 hrs by alamar blue assay; assay type: functional, cell-based; details: for IC50: PC-3, 48 h; outline: as §1
SH-SY5Y = assay: Cytotoxicity against human SH-SY5Y cells assessed as cell viability after 48 hrs by alamar blue assay; assay type: functional, cell-based
Outline: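 SH-SY5Y cells grown in DMEM/F12 (1:1) with L-glutamine, 10% heat-inactivated FBS, 100 units/mL penicillin and 0.1 mg/mL streptomycin, pH 7.4. Seeded at 5 10^3 cells/well and exposed to the sterols (DMSO stocks) for 48 h. Alamar Blue read-out. IC50 is the concentration inhibiting 50% of growth, mean of at least three separate experiments.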

A549 = assay: Cytotoxicity against human A549 cells assessed as cell viability after 48 hrs by alamar blue assay; assay type: functional, cell-based; details: for IC50: A549, 48 h
Outline: as §1, with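 “DMSO.” for “DMSO. IC50 is the concentration inhibiting 50% of cellular growth, given as the mean of at least three separate experiments.”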

[5] = Cytotoxicity against human ARPE19 cells assessed as inhibition of cell growth after 96 hrs by alamar blue assay; assay type: cell-based; details: ARPE-19, 96 h; outline: as §2
MCF7 = assay: Cytotoxicity against human MCF7 cells assessed as cell viability after 48 hrs by alamar blue assay; assay type: functional, cell-based; details: for IC50: MCF7, 48 h; outline: as §1

SMILES | IC50 (HT-29 [1]) [µM] | Ratio IC50 (HT-29 [3]) | IC50 [4] [µM] | IC50 (HepG2) [µM] | IC50 (PC-3) [µM] | IC50 (SH-SY5Y) [µM] | other results
CC(=O)O[C@@H]1[C@H]2[C@@H]3CC[C@H]([C@H](C)CCCC(C)C)[C@@]3(C)CC[C@@H]2[C@@]2(C)CC[C@H](O)C[C@]2(O)[C@@H]1O | 17 | 0.93 | 15.8 |  |  |  | IC50 (HT-29 [2]): 15.5 µM
CO[C@@H]1C[C@H]2[C@@H]3CC[C@H]([C@H](C)CCCC(C)C)[C@@]3(C)CC[C@@H]2[C@@]2(C)CC[C@H](O)C[C@]12O | 10 | 2.58 | 25.8 | 13.3 | 17.4 |  | IC50 (LAMA-84): 4.3 µM; IC50 (BJ): 17.4 µM
CC(C)CCC[C@@H](C)[C@H]1CC[C@H]2[C@@H]3C/C(=N\O)[C@@]4(O)C[C@@H](O)CC[C@]4(C)[C@H]3CC[C@]12C | 11.9 | 1.99 | 23.7 | 13.2 | 15 | 16.8 | IC50 (A549): 15 µM; IC50 (BJ): 17.1 µM
CC(=O)O[C@H]1CC[C@]2(C)[C@H]3CC[C@]4(C)[C@@H]([C@H](C)CCCC(C)C)CC[C@H]4[C@@H]3C[C@@H](O)[C@@]2(O)C1 |  | >3.09 | > 60 |  |  |  | IC50 [5]: 53 µM
CC(=O)O[C@H]1C=C2C[C@@H](O)CC[C@]2(C)[C@H]2CC[C@]3(C)[C@@H]([C@H](C)CCCC(C)C)CC[C@H]3[C@H]12 | 26.8 |  |  |  |  |  | IC50 (HT-29 [2]): 24.6 µM
CC(=O)O[C@H]1CC[C@]2(C)[C@H]3CC[C@]4(C)[C@@H]([C@H](C)CCCC(C)C)CC[C@H]4[C@@H]3[C@@H](OC(C)=O)[C@@H](OC(C)=O)[C@@]2(O)C1 | 27 |  |  |  |  |  | IC50 (HT-29 [2]): 26.7 µM
CC(C)CCC[C@@H](C)[C@H]1CC[C@H]2[C@@H]3C(=O)[C@H](O)[C@@]4(O)C[C@@H](O)CC[C@]4(C)[C@H]3CC[C@]12C | 15.2 | 1.69 | 25.7 |  |  |  | 
CC(C)CCC[C@@H](C)[C@H]1CC[C@H]2[C@@H]3CC[C@@]4(O)[C@@H](O)[C@@H](O)CC[C@]4(C)[C@H]3CC[C@]12C | 34 |  |  | 34.4 | 35.1 |  | IC50 (A549): 31.8 µM
CC(C)CCC[C@@H](C)[C@H]1CC[C@H]2[C@@H]3[C@@H](O)C=C4C[C@@H](O)CC[C@]4(C)[C@H]3CC[C@]12C |  | 3.13 |  |  |  | 16.4 | 
CC(C)CCC[C@@H](C)[C@H]1CC[C@H]2[C@@H]3[C@@H](O)[C@@H](O)[C@@]4(O)C[C@@H](O)CC[C@]4(C)[C@H]3CC[C@]12C | 13.9 | 1.54 | 21.4 | 13.8 | 17.4 | 20.2 | inhibition (MCF7): Dose-dependent effect; IC50 (MCF7): 13.1 µM; inhibition (LAMA-84): Dose-dependent effect; IC50 (LAMA-84): 5.1 µM; inhibition (HT-29 [1]): Dose-dependent effect; inhibition (HepG2): Dose-dependent effect; inhibition (SH-SY5Y): Dose-dependent effect; inhibition (A549): Dose-dependent effect; IC50 (A549): 17.3 µM; Activity [4]: Non-toxic; IC50 (BJ): 19.3 µM; Activity (BJ): Non-toxic; inhibition (PC-3): Dose-dependent effect
CC(C)CCC[C@@H](C)[C@H]1CC[C@H]2[C@@H]3[C@@H](O)[C@H](O)[C@H]4C[C@@H](O)CC[C@]4(C)[C@H]3CC[C@]12C | 14.9 | 1.28 | 19.1 |  |  |  | 
CC(C)CCC[C@@H](C)[C@H]1CC[C@H]2[C@@H]3C[C@@H](O)[C@@]4(O)[C@@H](O)[C@@H](O)CC[C@]4(C)[C@H]3CC[C@]12C | 9.1 | 2.24 | 20.4 | 12.7 | 17.1 | 14.5 | inhibition (MCF7): Dose-dependent effect; IC50 (MCF7): 14.5 µM; inhibition (LAMA-84): Dose-dependent effect; IC50 (LAMA-84): 5.1 µM; inhibition (HT-29 [1]): Dose-dependent effect; inhibition (HepG2): Dose-dependent effect; inhibition (SH-SY5Y): Dose-dependent effect; inhibition (A549): Dose-dependent effect; Activity [4]: Non-toxic; IC50 (BJ): 17.8 µM; Activity (BJ): Non-toxic; inhibition (PC-3): Dose-dependent effect
CC(C)CCC[C@@H](C)[C@H]1CC[C@H]2[C@@H]3C(=O)C=C4C[C@@H](O)CC[C@]4(C)[C@H]3CC[C@]12C [7-OXOCHOLESTEROL] |  | 1.26 | 32.3 |  |  |  | 
CC(C)CCC[C@@H](C)[C@H]1CC[C@H]2[C@@H]3C(=O)C(O)=C4C[C@@H](O)CC[C@]4(C)[C@H]3CC[C@]12C | 36.7 |  |  |  |  |  | 
CC(C)CCC[C@@H](C)[C@H]1CC[C@H]2[C@@H]3[C@@H](O)C=C4[C@@H](O)[C@@H](O)CC[C@]4(C)[C@H]3CC[C@]12C | 15.4 | 1.66 | 25.6 |  |  |  | 
CC(=O)O[C@H]1CC[C@]2(C)[C@H]3CC[C@]4(C)[C@@H]([C@H](C)CCCC(C)C)CC[C@H]4[C@@H]3C[C@@H](O)[C@@]2(O)[C@H]1O | 17.7 | 1.63 | 28.8 |  |  |  | IC50 (HT-29 [2]): 14.2 µM
CC(C)CCC[C@@H](C)[C@H]1CC[C@H]2[C@@H]3CC(=O)[C@@]4(O)C[C@@H](O)CC[C@]4(C)[C@H]3CC[C@]12C |  | 1.99 | 33.9 |  |  |  | 
CO[C@]12C[C@@H](O)CC[C@]1(C)[C@H]1CC[C@]3(C)[C@@H]([C@H](C)CCCC(C)C)CC[C@H]3[C@@H]1C[C@H]2O | 36.1 |  |  |  |  |  | 
CCCCCCCCCCCC(=O)O[C@H]1CC[C@@]2(C)C(=C[C@H](O)[C@H]3[C@@H]4CC[C@H]([C@H](C)CCCC(C)C)[C@@]4(C)CC[C@@H]32)C1 | > 50 |  |  |  |  |  | IC50 (HT-29 [2]): > 50 µM
CC(=O)O[C@@H]1C[C@H]2[C@@H]3CC[C@H]([C@H](C)CCCC(C)C)[C@@]3(C)CC[C@@H]2[C@@]2(C)CC[C@H](O)C[C@]12O | 6.8 | 2.58 | 17.9 | 11.9 | 13.2 | 12.2 | IC50 (MCF7): 11 µM; IC50 (LAMA-84): 3.9 µM; IC50 (HT-29 [2]): 6.6 µM; IC50 (A549): 13.3 µM; IC50 (BJ): 13.4 µM
COc1cccc2c1C(=O)c1c(O)c3c(c(O)c1C2=O)C[C@@](O)(C(=O)CO)C[C@@H]3O[C@H]1C[C@H](N)[C@H](O)[C@H](C)O1 [DOXORUBICIN] |  |  |  |  |  | 0.5 | 
CCCO[C@@H]1C[C@H]2[C@@H]3CC[C@H]([C@H](C)CCCC(C)C)[C@@]3(C)CC[C@@H]2[C@@]2(C)CC[C@H](O)C[C@]12O | 25.9 |  |  |  |  |  | 
CC(=O)O[C@H]1CC[C@]2(C)[C@H]3CC[C@]4(C)[C@@H]([C@H](C)CCCC(C)C)CC[C@H]4[C@@H]3[C@@H](OC(C)=O)C(=O)[C@@]2(O)C1 | 27.2 |  |  |  |  |  | 
CC(=O)O[C@@H]1[C@H]2[C@@H]3CC[C@H]([C@H](C)CCCC(C)C)[C@@]3(C)CC[C@@H]2[C@@]2(C)CC[C@H](O)C[C@]2(O)[C@@H]1OC(C)=O | 13.1 | 0.85 | 11.2 | 11.7 | 10.3 | 13.8 | inhibition (MCF7): Dose-dependent effect; IC50 (MCF7): 13.2 µM; inhibition (LAMA-84): Dose-dependent effect; IC50 (LAMA-84): 6.4 µM; inhibition (HT-29 [1]): Dose-dependent effect; inhibition (HepG2): Dose-dependent effect; inhibition (SH-SY5Y): Dose-dependent effect; IC50 (HT-29 [2]): 14.9 µM; inhibition (A549): Dose-dependent effect; IC50 (A549): 13.9 µM; Activity [4]: Toxic; IC50 (BJ): 10.2 µM; Activity (BJ): Toxic; inhibition (PC-3): Dose-dependent effect
CC(=O)N[C@@H]1C[C@H]2[C@@H]3CC[C@H]([C@H](C)CCCC(C)C)[C@@]3(C)CC[C@@H]2[C@@]2(C)CC[C@H](O)C[C@]12O | 14.5 | 1.31 | 19 | 11.6 | 19.2 |  | IC50 (A549): 14.5 µM
CC(C)CCC[C@@H](C)[C@H]1CC[C@H]2[C@@H]3C[C@@H](O)[C@@]4(O)C[C@@H](O)CC[C@]4(C)[C@H]3CC[C@]12C [CHOLESTAN-3beta,5alpha,6beta-TRIOL] |  | 1.48 |  |  |  | 17.2 | 
